From ChEMBL document CHEMBL2176950, “A frozen analogue approach to aminopyridinylimidazoles leading to novel and promising p38 MAP kinase inhibitors” (J Med Chem, 2012) come the findings set out here.

The term IC50 denotes the point on the concentration scale where inhibition reaches its midpoint.

For experiment [1], the target named is T1, Mitogen-activated protein kinase 14 (Homo sapiens, UniProt Q16539). The experiment can be described thus: Ratio of SB203580 IC50 to compound IC50 for inhibition of p38alpha MAPK. The method in brief:
(§1)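 p38 MAPK activity assay run by a previously published protocol. IC50 given as mean with SEM from three experiments. The activity coefficient is the IC50 of the SB203580 reference divided by the IC50 of the test compound.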

In experiment [2] the target is T1, Mitogen-activated protein kinase 14. The experiment can be described thus: Inhibition of p38alpha MAPK. The method in brief:
as §1

The target in experiment [3] is TRAF2 and NCK-interacting protein kinase (Homo sapiens) (UniProt Q9UKE5). The experiment can be described thus: Inhibition of KIAA0551 assessed as residual activity at 1000 nM.
Sequence of TRAF2 and NCK-interacting protein kinase (Homo sapiens) (Q9UKE5 whole entry, looked up): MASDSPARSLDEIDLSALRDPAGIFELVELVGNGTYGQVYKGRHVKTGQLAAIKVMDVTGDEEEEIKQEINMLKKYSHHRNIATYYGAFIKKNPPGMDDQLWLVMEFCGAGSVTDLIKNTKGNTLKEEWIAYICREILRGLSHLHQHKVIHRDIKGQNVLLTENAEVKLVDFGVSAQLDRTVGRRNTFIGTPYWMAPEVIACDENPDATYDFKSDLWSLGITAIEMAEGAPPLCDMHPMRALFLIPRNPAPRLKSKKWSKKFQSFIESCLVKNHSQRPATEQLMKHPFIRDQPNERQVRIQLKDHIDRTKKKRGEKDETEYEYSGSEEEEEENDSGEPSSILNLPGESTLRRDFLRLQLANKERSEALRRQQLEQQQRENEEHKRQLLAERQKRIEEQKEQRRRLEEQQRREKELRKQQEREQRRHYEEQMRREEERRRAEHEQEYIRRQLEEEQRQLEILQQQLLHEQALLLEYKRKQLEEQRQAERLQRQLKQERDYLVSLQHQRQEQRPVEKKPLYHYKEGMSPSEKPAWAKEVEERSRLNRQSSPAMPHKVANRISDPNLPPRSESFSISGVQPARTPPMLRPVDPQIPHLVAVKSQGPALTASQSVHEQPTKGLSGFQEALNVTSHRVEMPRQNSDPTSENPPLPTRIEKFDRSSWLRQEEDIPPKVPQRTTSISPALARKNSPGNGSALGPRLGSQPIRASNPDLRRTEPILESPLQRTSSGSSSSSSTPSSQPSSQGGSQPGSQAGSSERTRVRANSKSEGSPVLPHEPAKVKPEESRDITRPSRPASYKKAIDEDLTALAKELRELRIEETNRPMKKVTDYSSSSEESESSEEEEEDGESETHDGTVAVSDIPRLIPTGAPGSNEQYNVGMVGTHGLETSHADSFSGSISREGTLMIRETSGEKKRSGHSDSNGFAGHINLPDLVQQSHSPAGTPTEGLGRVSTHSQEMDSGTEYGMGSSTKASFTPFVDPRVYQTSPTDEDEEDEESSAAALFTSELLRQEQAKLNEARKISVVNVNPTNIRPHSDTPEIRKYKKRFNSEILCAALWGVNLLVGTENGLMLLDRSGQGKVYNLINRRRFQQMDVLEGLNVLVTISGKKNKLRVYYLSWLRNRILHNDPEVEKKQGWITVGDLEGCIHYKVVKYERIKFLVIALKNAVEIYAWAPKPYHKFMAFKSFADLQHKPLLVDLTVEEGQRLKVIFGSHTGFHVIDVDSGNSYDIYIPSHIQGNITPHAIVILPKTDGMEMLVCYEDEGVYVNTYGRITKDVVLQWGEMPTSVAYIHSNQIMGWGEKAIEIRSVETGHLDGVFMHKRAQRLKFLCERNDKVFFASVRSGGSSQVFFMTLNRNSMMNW
Experiment [4] addresses T1, Mitogen-activated protein kinase 14. Briefly: Inhibition of MAPK14 assessed as residual activity at 1000 nM.
Experiment [5] addresses Proto-oncogene tyrosine-protein kinase Src (Homo sapiens) (UniProt P12931). The experiment can be described thus: Inhibition of SRC assessed as residual activity at 1000 nM.
The target of experiment [6] is Receptor-interacting serine/threonine-protein kinase 2 (Homo sapiens) (UniProt O43353). Briefly: Inhibition of RIPK2 assessed as residual activity at 1000 nM.
Sequence of Receptor-interacting serine/threonine-protein kinase 2 (Homo sapiens) (O43353 whole entry): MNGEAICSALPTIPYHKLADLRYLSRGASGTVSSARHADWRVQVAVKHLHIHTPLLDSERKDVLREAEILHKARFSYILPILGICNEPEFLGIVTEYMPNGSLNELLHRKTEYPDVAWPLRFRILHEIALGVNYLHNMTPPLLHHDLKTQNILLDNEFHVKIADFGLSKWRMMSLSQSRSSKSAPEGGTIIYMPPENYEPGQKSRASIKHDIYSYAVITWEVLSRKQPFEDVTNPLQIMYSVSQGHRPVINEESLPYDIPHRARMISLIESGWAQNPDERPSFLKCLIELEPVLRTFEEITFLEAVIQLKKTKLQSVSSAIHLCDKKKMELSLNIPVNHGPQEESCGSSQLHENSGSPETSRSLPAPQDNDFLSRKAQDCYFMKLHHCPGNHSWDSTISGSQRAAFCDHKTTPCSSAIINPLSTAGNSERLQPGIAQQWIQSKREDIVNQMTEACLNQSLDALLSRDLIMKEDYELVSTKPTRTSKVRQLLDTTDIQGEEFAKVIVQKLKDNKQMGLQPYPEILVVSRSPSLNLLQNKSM
In experiment [7] the target is Mitogen-activated protein kinase 11 (Homo sapiens) (UniProt Q15759). Briefly: Inhibition of MAPK11 assessed as residual activity at 1000 nM.
Sequence of Mitogen-activated protein kinase 11 (Homo sapiens) (Q15759 whole entry): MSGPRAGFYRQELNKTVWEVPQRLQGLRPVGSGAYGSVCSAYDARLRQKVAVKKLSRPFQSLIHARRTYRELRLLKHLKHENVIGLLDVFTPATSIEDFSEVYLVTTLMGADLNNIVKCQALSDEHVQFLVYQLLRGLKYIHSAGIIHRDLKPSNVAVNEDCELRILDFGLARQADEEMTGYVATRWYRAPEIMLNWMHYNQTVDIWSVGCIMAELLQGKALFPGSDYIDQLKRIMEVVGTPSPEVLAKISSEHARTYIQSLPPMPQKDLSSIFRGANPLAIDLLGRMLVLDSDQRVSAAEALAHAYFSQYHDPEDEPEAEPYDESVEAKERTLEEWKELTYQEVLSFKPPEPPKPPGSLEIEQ
Experiment [8] addresses T2, Serine/threonine-protein kinase 36 (Homo sapiens) (UniProt Q9NRP7).
T2 sequence (whole entry): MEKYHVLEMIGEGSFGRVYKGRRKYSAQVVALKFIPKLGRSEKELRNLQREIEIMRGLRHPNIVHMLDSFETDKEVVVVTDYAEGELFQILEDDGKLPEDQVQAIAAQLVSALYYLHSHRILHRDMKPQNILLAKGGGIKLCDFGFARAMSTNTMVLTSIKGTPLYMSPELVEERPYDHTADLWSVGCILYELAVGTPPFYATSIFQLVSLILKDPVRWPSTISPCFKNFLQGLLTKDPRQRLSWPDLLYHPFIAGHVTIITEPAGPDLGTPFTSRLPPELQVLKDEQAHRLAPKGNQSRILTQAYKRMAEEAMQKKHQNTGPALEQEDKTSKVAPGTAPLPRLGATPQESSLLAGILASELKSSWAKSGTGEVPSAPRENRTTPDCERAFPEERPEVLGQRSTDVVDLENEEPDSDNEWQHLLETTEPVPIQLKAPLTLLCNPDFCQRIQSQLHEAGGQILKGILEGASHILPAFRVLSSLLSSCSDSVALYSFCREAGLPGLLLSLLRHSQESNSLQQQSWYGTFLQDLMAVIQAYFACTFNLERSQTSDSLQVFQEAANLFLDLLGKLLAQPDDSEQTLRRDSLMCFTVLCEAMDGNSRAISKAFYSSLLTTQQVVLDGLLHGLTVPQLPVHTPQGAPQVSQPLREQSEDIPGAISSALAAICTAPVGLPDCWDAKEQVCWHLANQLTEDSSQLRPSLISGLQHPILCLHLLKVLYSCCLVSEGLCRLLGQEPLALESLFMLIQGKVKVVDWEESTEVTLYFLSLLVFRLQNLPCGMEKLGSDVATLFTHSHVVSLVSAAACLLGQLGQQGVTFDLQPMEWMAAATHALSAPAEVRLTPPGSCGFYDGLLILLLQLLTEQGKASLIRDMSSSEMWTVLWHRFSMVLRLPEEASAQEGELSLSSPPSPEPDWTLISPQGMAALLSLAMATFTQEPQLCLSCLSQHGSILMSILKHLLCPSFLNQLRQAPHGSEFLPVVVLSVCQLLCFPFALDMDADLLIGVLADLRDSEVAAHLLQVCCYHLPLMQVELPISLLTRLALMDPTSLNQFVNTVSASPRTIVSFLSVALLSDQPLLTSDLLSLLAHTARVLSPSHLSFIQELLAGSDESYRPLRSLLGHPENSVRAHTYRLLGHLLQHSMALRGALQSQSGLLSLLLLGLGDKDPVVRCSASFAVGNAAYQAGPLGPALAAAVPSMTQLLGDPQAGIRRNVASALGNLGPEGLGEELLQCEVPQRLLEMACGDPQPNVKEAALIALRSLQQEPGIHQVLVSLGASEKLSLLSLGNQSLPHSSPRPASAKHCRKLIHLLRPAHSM
Briefly: Inhibition of STK36 assessed as residual activity at 1000 nM.

Experiment [9] addresses T3, Cyclin-G-associated kinase (Homo sapiens) (UniProt O14976).
T3 sequence (whole entry): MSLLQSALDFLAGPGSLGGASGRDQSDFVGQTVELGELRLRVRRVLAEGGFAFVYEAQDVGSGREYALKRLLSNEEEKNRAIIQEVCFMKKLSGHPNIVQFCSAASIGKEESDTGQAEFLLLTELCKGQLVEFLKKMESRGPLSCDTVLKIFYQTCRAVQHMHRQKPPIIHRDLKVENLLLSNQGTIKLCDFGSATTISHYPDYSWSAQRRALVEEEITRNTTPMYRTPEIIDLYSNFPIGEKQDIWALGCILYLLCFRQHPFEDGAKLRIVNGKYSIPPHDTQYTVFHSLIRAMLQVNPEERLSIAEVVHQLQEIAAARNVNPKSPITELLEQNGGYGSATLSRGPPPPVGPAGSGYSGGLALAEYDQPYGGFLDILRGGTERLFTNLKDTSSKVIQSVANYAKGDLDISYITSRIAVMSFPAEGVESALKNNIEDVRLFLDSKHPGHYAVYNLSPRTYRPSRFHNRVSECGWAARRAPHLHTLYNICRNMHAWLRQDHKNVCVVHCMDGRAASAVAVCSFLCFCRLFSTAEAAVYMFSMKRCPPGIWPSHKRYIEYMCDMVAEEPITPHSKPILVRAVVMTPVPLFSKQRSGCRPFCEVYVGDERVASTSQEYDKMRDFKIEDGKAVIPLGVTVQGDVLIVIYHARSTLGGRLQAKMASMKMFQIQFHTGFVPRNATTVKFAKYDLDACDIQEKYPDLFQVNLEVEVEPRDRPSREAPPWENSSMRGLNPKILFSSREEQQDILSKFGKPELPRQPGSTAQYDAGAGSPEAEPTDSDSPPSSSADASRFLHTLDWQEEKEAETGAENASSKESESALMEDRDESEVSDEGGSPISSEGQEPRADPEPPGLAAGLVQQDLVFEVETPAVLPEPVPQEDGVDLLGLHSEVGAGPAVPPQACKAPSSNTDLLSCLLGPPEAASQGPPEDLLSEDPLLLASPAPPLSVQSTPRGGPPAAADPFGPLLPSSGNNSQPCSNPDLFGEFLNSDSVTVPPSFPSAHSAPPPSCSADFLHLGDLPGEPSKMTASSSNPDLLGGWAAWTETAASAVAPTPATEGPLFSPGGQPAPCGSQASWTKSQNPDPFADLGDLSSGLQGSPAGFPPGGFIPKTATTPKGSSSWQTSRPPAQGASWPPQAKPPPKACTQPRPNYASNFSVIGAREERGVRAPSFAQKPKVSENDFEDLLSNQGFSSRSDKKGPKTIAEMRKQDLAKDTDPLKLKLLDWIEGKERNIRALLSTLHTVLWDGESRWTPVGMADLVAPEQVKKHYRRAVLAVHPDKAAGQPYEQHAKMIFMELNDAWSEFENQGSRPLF
Briefly: Inhibition of GAK assessed as residual activity at 1000 nM.

Experiment [10] deals with Protein-tyrosine kinase 6 (Homo sapiens) (UniProt Q13882). Briefly: Inhibition of PTK6 assessed as residual activity at 1000 nM.
Sequence of Protein-tyrosine kinase 6 (Homo sapiens) (Q13882 whole entry, looked up): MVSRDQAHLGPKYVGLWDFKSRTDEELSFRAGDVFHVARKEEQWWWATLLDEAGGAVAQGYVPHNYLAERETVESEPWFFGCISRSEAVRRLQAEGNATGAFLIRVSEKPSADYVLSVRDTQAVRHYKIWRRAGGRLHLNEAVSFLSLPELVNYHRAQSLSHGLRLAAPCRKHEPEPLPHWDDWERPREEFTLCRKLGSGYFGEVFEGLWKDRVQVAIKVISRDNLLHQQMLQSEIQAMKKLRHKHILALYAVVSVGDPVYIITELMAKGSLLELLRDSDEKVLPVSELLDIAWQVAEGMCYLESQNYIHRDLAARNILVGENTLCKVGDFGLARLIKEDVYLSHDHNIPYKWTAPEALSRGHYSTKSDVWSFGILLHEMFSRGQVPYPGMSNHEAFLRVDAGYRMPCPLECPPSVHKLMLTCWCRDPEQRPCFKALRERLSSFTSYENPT
The target of experiment [11] is Mitogen-activated protein kinase 9 (Homo sapiens) (UniProt P45984). Briefly: Inhibition of JNK2 assessed as residual activity at 1000 nM.
Sequence of Mitogen-activated protein kinase 9 (Homo sapiens) (P45984 whole entry, looked up): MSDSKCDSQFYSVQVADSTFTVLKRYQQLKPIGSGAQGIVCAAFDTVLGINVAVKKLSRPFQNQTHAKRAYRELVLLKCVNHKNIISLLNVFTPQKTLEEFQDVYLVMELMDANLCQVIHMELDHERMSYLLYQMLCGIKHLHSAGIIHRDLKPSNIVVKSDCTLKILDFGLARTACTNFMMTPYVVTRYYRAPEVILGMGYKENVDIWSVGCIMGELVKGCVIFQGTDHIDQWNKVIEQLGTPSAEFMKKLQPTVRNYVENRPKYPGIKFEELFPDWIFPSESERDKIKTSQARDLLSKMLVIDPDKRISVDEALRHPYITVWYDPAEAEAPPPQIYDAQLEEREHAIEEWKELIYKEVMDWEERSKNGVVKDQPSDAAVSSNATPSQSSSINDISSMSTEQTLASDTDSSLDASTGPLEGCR
For experiment [12], the target named is Mitogen-activated protein kinase 10 (Homo sapiens) (UniProt P53779). The experiment can be described thus: Inhibition of JNK3 assessed as residual activity at 1000 nM.
The target in experiment [13] is Tyrosine-protein kinase FRK (Homo sapiens) (UniProt P42685). The experiment can be described thus: Inhibition of FRK assessed as residual activity at 1000 nM.
Sequence of Tyrosine-protein kinase FRK (Homo sapiens) (P42685 whole entry): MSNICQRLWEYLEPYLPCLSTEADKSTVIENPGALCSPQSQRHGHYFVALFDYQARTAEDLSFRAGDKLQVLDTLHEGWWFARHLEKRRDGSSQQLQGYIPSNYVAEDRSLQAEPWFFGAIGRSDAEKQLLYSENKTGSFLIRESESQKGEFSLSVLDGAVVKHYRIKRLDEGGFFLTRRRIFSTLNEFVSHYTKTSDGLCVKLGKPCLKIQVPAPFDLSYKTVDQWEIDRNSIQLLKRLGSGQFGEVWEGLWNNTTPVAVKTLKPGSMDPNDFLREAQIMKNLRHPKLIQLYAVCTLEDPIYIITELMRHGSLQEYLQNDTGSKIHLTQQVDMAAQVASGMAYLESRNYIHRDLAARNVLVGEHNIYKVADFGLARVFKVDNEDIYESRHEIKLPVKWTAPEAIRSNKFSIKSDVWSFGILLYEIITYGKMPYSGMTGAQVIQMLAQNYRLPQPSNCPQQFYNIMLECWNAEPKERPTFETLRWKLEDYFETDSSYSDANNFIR
Experiment [14] addresses Mitogen-activated protein kinase 8 (Homo sapiens) (UniProt P45983). Briefly: Inhibition of JNK1 assessed as residual activity at 1000 nM.
Experiment [15] has as its target T4, Mitogen-activated protein kinase 12 (Homo sapiens) (UniProt P53778).
T4 sequence (whole entry): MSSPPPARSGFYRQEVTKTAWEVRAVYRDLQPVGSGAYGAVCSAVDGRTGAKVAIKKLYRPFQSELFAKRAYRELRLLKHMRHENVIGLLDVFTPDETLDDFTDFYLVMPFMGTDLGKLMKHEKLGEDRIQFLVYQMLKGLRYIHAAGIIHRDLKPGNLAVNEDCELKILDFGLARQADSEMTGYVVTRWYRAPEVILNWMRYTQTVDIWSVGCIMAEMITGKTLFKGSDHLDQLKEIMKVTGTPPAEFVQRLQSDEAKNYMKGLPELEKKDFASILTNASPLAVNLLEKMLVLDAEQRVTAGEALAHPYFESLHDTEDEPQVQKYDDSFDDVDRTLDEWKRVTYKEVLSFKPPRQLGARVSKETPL
Conditions: 1000 nM.

Active and inactive are the calls of the source. The calls are words filed in the database; no cut-off is given here.

T1 sequence (Q16539 whole entry): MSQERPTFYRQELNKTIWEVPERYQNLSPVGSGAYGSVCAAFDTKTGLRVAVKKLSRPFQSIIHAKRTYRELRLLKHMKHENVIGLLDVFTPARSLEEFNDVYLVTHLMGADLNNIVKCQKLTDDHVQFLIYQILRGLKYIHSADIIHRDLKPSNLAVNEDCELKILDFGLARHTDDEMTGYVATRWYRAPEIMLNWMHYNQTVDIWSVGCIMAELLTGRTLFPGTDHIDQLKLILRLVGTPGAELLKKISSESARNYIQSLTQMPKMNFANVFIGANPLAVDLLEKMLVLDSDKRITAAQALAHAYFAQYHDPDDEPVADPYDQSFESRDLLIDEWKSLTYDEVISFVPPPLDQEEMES
Sequence of Mitogen-activated protein kinase 8 (Homo sapiens) (P45983 whole entry): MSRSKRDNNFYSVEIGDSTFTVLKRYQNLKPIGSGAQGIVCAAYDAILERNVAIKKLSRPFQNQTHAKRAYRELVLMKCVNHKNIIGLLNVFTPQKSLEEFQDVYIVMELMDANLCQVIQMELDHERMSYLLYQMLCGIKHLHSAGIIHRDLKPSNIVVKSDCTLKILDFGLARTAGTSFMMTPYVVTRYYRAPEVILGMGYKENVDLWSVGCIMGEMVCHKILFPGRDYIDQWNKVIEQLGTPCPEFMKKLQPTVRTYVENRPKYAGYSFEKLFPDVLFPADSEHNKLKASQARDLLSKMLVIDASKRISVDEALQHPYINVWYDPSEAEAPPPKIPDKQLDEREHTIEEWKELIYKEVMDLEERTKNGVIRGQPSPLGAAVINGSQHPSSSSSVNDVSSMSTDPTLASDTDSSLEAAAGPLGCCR
Sequence of Proto-oncogene tyrosine-protein kinase Src (Homo sapiens) (P12931 2-536 limits assumed): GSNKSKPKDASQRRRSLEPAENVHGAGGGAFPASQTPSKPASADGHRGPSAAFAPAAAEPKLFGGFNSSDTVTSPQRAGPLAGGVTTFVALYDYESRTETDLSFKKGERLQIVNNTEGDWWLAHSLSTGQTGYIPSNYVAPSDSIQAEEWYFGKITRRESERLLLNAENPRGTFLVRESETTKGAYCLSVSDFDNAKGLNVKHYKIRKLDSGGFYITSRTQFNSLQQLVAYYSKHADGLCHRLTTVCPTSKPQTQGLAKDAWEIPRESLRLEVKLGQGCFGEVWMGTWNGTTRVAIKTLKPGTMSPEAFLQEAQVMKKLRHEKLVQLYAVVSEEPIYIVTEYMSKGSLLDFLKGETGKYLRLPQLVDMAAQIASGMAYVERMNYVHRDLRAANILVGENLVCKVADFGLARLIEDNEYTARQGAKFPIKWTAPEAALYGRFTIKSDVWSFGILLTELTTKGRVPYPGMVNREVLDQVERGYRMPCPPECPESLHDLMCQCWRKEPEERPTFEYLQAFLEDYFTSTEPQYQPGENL

For `COCn1c(-c2ccccc2)nc(-c2ccc(F)cc2)c1-c1ccnc2[nH]ccc12`, the Ratio IC50 in experiment [1] was found to be 0.18. Moreover, the IC50 in [2] was determined as 451 nM. As to `Fc1ccc(-c2nc(-c3ccccc3)[nH]c2-c2ccnc3[nH]ccc23)cc1`, the Ratio IC50 in experiment [1] was 0.47. With `Fc1ccc(-c2nc(-c3ccccc3)[nH]c2-c2ccnc3[nH]c(Cc4ccccc4)cc23)cc1`, in experiment [1], the Ratio IC50 was found to be 0.07. Besides, the half-inhibitory concentration (IC50) in [2] was 345 nM. Regarding `Fc1ccc(-c2nc(-c3ccccc3)[nH]c2-c2ccnc3[nH]c(-c4ccccc4)cc23)cc1`, the Ratio IC50 in experiment [1] was 2.38. As to `CS(=O)(=O)c1ccc(-c2nc(-c3ccc(F)cc3)c(-c3ccnc4[nH]c(-c5ccccc5)cc34)[nH]2)cc1`, the Ratio IC50 in [1] came to 3.46. In [2], this compound registered a 50% inhibitory concentration (IC50) of 11 nM. For `Oc1ccc(-c2nc(-c3ccc(F)cc3)c(-c3ccnc4[nH]c(-c5ccccc5)cc34)[nH]2)cc1`, the Activity in experiment [3] was determined as 17%; in experiment [4] it was 8.9%; in experiment [5], 28%; in [6], 3.2%; in experiment [7], 2.5%; in experiment [8], 4.8%. The Activity in [9] worked out at 7.7%. Moreover, the Ratio IC50 in [1] was found to be 19.7. For `Fc1ccc(-c2nc(-c3ccccc3)[nH]c2-c2ncnc3[nH]cnc23)cc1`, the Ratio IC50 in experiment [1] stood at 0.1. This compound also had an IC50 in experiment [2] of 740 nM. As to `COc1ccc(-c2nc(-c3ccnc4[nH]c(-c5ccccc5)cc34)c(-c3ccc(F)cc3)[nH]2)cc1`, the IC50 in [2] was 70 nM. Take `COCn1c(-c2ccccc2)nc(-c2ccc(F)cc2)c1-c1ncnc2[nH]cnc12`: the Ratio IC50 in experiment [1] is 0.01. In experiment [2], this compound returned a 50% inhibitory concentration (IC50) of 2990 nM. Regarding `COc1ccc(-c2nc(-c3ccc(F)cc3)c(-c3ccnc4[nH]c(-c5ccccc5)cc34)[nH]2)cc1`, the Ratio IC50 in [1] stood at 0.67. As for `Fc1ccc(-c2nc(-c3ccccc3)[nH]c2-c2ncnc3[nH]ccc23)cc1`, the Ratio IC50 in experiment [1] turned out to be 0.03. Moreover, the IC50 in [2] is 2600 nM. For the compound `Oc1ccc(-c2nc(-c3ccc(F)cc3)c(-c3ccncc3)[nH]2)cc1`, the inhibition result in experiment [10], in experiment [3], in experiment [4], in experiment [11], in [12] and in [6] was “Active” each time. The inhibition entry in experiment [7], in experiment [8], in [13], in experiment [14], in [15] and in experiment [9] was “Active” throughout.

As to `COc1cc(-c2nc(-c3ccc(F)cc3)c(-c3ccnc4[nH]c(-c5ccccc5)cc34)[nH]2)cc(OC)c1OC`, in experiment [1], the Ratio IC50 stood at 0.12.

`Fc1ccc(-c2[nH]c(-c3ccccc3)nc2-c2ccnc3[nH]c4ccccc4c23)cc1` yielded an IC50 in [2] of 153 nM. `CSc1ccc(-c2nc(-c3ccc(F)cc3)c(-c3ccnc4[nH]c(-c5ccccc5)cc34)[nH]2)cc1`: the Ratio IC50 in experiment [1] stood at 0.97. In the case of `Fc1ccc(-c2[nH]c(-c3ccccc3)nc2-c2ccnc3[nH]c(-c4ccccc4)cc23)cc1`, the IC50 in experiment [2] was determined as 16 nM. As to `Fc1ccc(-c2[nH]c(-c3ccccc3)nc2-c2ccncc2)cc1`, the Ratio IC50 in experiment [1] came out at 0.33. Regarding `C[S+]([O-])c1ccc(-c2nc(-c3ccc(F)cc3)c(-c3ccnc4[nH]c(-c5ccccc5)cc34)[nH]2)cc1` (stereo not given), the Ratio IC50 in experiment [1] is 4.75. Turning to `Fc1ccc(-c2nc(-c3ccccc3)[nH]c2-c2ccnc3[nH]c4ccccc4c23)cc1`, the Ratio IC50 in [1] was 0.55. In the case of `COc1cc(-c2nc(-c3ccnc4[nH]c(-c5ccccc5)cc34)c(-c3ccc(F)cc3)[nH]2)cc(OC)c1OC`, the IC50 in experiment [2] came out at 290 nM. For `Fc1ccc(-c2nc(-c3ccccc3)[nH]c2-c2ccnc3[nH]c(C4CCCCC4)cc23)cc1`, the Ratio IC50 in experiment [1] was 2.07. With `Fc1ccc(-c2[nH]c(-c3ccccc3)nc2-c2ccnc3[nH]c(C4CCCCC4)cc23)cc1`, the IC50 in experiment [2] is 15 nM.

In experiment [2], `C[S+]([O-])c1ccc(-c2nc(-c3ccnc4[nH]c(-c5ccccc5)cc34)c(-c3ccc(F)cc3)[nH]2)cc1` (stereo not given) displayed an IC50 of 8 nM. In [2], `Oc1ccc(-c2nc(-c3ccnc4[nH]c(-c5ccccc5)cc34)c(-c3ccc(F)cc3)[nH]2)cc1` had an IC50 of 3 nM. For `Fc1ccc(-c2[nH]c(-c3ccccc3)nc2-c2ccnc3[nH]ccc23)cc1`, in [2], the IC50 amounted to 108 nM. `CSc1ccc(-c2nc(-c3ccnc4[nH]c(-c5ccccc5)cc34)c(-c3ccc(F)cc3)[nH]2)cc1`: the IC50 in experiment [2] came to 39 nM.
